Source: PubChem BioAssay
Only some compounds are listed: those with a hit (about 3.8% of all), similar ones and a draw of the others.
KCNQ1 block – blocks the human KCNQ1 potassium channel | CHO-K1 KCNQ1, FluxOR thallium flux fluorescence; stronger effect = higher value | B-score at 10 µM | actives 1.3% (n = 310,000);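 active = compounds whose thallium flux B-score, printed positive for inhibition, exceeds three library SD while starting fluorescence stays within three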;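 also: channel opened by potassium depolarization with thallium stimulus after 20 min compound exposure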
hERG protect – hERG (human) protection from proarrhythmic block; CHO-hERG, FluxOR thallium flux, dofetilide IC70 present; activation (rescue from dofetilide block), less the hit threshold, % at 10 µM; actives 0.51% (n = 310,000); AID 1511;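 active = activation above the mean of controls blocked by dofetilide plus 5 SD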;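 also: thallium influx through hERG after potassium depolarization seen as dye fluorescence rise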
Kir21 inh – Kir2.1 (mouse) channel inhibition | B-score at 10 µM | HEK293-Kir2.1, FluxOR thallium flux fluorescence; stronger effect = lower value | P35561 | actives 0.85% (n = 310,000) | AID 1672;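 active = fluorescence ratio B-score at or below minus 3 SD of library scores, with starting-brightness B-score within 2 SD, cut at about -4.2 in these data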;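 also: channel flux triggered by added potassium and thallium sulfate stimulus; B-score of peak minus minimum fluorescence over baseline after thallium stimulus; more negative B-score means stronger Kir2.1 block with less thallium influx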
KCNK3 inh – human KCNK3 channel inhibition, primary screen. B-score at 10 µM. AID 602410. CHO-KCNK3 thallium flux, FluxOR fluorescence; stronger effect = lower value. actives 0.84% (n = 340,000);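 active = B-score under library mean minus 4 SD, starting fluorescence ratio at most library mean plus 5 SD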;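 also: more negative B-score means stronger inhibition of thallium flux through KCNK3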
Target sequence (O14649 whole entry, looked up): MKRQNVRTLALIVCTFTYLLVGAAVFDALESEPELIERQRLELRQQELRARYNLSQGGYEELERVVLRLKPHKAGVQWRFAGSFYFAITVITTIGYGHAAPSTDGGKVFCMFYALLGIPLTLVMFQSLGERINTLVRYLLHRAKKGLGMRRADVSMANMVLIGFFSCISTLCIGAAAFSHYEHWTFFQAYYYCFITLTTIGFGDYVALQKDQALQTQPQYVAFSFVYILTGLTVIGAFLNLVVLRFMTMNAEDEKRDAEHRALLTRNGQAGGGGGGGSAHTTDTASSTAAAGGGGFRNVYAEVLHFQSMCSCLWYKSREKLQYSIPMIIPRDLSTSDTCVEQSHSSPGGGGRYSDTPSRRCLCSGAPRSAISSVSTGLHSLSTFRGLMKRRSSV
KCNK9 inh – inhibitors of human KCNK9 two-pore domain potassium channel. actives 1.2% (n = 310,000). B-score at 10 µM. HEK293 KCNK9, FluxOR thallium flux fluorescence; stronger effect = lower value. AID 488922;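 active = ratio B-score over 3 SD below the library mean, with starting fluorescence within 5 SD of its mean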;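 also: negative B-score means less thallium flux so channel inhibition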
KCNQ1 act – human KCNQ1 channel potentiation or activation. B-score at 10 µM. P51787. actives 0.35% (n = 310,000). CHO-K1 KCNQ1, thallium flux FluxOR fluorescence; stronger effect = higher value. AID 2648;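 active = fluorescence ratio B-score, a plate-corrected score, at least three library SD, with initial intensity B-score within 5 SD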
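Assay system: CHO-K1 cells stably expressing KCNQ1. Medium: assay buffer for compound exposure, DMSO matched across wells. Timing: 37 °C overnight plating, 90-min dark dye load, 20-min compound pretreatment. Signal: kinetic FluxOR fluorescence, 10 s baseline plus 110 s post-stimulus.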
KCNK9 block conf – human KCNK9 inhibitor confirmation | shares compounds with KCNK9 inh | HEK293 KCNK9 cells, FluxOR thallium flux fluorescence | inhibition, % at 10 µM | actives 43% (n = 4,900);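 active = thallium signal inhibited by more than 5 SD of the compound-free buffer control wells, on both duplicate plates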
Kir21 sel – tests whether KCNK9 modulators also affect mouse Kir2.1 | shares compounds with KCNK9 inh | Kir2.1 cells, FluxOR thallium flux fluorescence | inhibition, % at 10 µM | actives 4% (n = 4,900) | AID 492993;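 active = thallium signal drop more than 5 SD beyond the mean of the no-compound control wells, seen in both duplicate plates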;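 also: signal is fluorescence rise after thallium addition divided by baseline fluorescence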
KCNK9 uninduced – second check of KCNK9 modulator effects in non-induced HEK293 cells | AID 492997 | FluxOR thallium flux | shares compounds with KCNK9 inh | actives 40% (n = 4,900) | inhibition, % at 10 µM;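 active = thallium signal drop beyond 5 SD of the untreated control mean, on both duplicate plates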
Hits are given with their value.

O=C(CCCOc1ccc(Cl)cc1Cl)N/N=C/c1cccc([N+](=O)[O-])c1 was read as KCNQ1 block inactive, hERG protect inactive, Kir21 inh inactive, KCNK3 inh inactive, KCNK9 inh inactive and KCNQ1 act inactive.
For COc1ccc(Cc2nnc(NC(=O)CS(=O)(=O)c3ccccc3)s2)cc1OC the results were KCNQ1 block inactive, hERG protect inactive, Kir21 inh inactive, KCNK3 inh inactive, KCNK9 inh inactive and KCNQ1 act inactive.
Screening Cc1[nH]c2ccc(F)cc2c1CCN(Cc1ccncc1)C(=S)Nc1ccccc1 returned KCNQ1 block inactive, hERG protect inactive, Kir21 inh inactive, KCNK3 inh inactive, KCNK9 inh inactive and KCNQ1 act inactive.
CC(=O)NC(=S)Nc1ccc(N2CCOCC2)c(S(=O)(=O)Nc2cc(Cl)ccc2Cl)c1 was read as KCNQ1 block inactive, hERG protect inactive, Kir21 inh inactive, KCNK3 inh inactive, KCNK9 inh -15, KCNQ1 act inactive, KCNK9 block conf 66%, Kir21 sel inactive and KCNK9 uninduced 27%.
Screening Cc1ncoc1C(=O)N1CCCC(N2CCN(c3ccccc3F)CC2)C1 (centres undefined) returned KCNQ1 block inactive, hERG protect inactive, Kir21 inh inactive, KCNK3 inh inactive, KCNK9 inh inactive and KCNQ1 act inactive.
`Cc1ccc(Sc2nc(-c3ccccc3)nnc2C(F)(F)F)cc1` gave KCNQ1 block inactive, hERG protect inactive, Kir21 inh inactive, KCNK3 inh inactive, KCNK9 inh inactive, KCNQ1 act inactive, KCNK9 block conf inactive, Kir21 sel inactive and KCNK9 uninduced inactive.
`CN(CC(=O)NC(=O)NCc1ccccc1)Cc1ccc(Cl)c(Cl)c1` gave KCNQ1 block inactive, hERG protect inactive, Kir21 inh inactive, KCNK3 inh inactive, KCNK9 inh inactive, KCNQ1 act inactive, KCNK9 block conf inactive, Kir21 sel inactive and KCNK9 uninduced inactive.
`CCOc1ccc(NC(=O)C23CC4CC(C2)CC(c2ccccc2)(C4)C3)cc1` gave KCNQ1 block inactive, hERG protect inactive, Kir21 inh inactive, KCNK3 inh inactive, KCNK9 inh inactive, KCNQ1 act inactive, KCNK9 block conf inactive, Kir21 sel inactive and KCNK9 uninduced inactive.
Screening COc1ccc(CCNC(=O)c2c(O)c3ccccc3n(C)c2=O)cc1 returned KCNQ1 block inactive, hERG protect inactive, Kir21 inh inactive, KCNK3 inh inactive, KCNK9 inh inactive, KCNQ1 act inactive, KCNK9 block conf inactive, Kir21 sel inactive and KCNK9 uninduced inactive.
`O=C(Cn1c(=O)n(Cc2ccco2)c(=O)c2c3c(sc21)CCCCC3)Nc1ccccc1` gave KCNQ1 block 6, hERG protect inactive, Kir21 inh inactive, KCNK3 inh inactive, KCNK9 inh inactive, KCNQ1 act inactive, KCNK9 block conf inactive, Kir21 sel inactive and KCNK9 uninduced 34.0%.
`Cc1cc(C)c(C(=O)C2OC(=O)C(C)(C)C(=O)C2(C)C)c(C)c1` (centres undefined) gave KCNQ1 block inactive, hERG protect inactive, Kir21 inh inactive, KCNK3 inh inactive, KCNK9 inh inactive, KCNQ1 act inactive, KCNK9 block conf inactive, Kir21 sel inactive and KCNK9 uninduced inactive.
`Cc1cccc(OCCCCCn2ccnc2)c1C` gave KCNQ1 block inactive, hERG protect inactive, Kir21 inh inactive, KCNK3 inh inactive, KCNK9 inh inactive, KCNQ1 act inactive, KCNK9 block conf inactive, Kir21 sel inactive and KCNK9 uninduced inactive.
For CCCn1nc(NC(=O)COC)c2cc3cc(C)ccc3nc21 the results were KCNQ1 block inactive, hERG protect inactive, Kir21 inh inactive, KCNK3 inh inactive, KCNK9 inh inactive and KCNQ1 act inactive.
Screening Cc1ccc(C(=O)N(c2ccccc2)C2CC(C)N(C(=O)c3ccco3)c3ccccc32)cc1 (centres undefined) returned KCNQ1 block inactive, hERG protect inactive, Kir21 inh inactive, KCNK3 inh inactive, KCNK9 inh inactive, KCNQ1 act inactive, KCNK9 block conf inactive, Kir21 sel inactive and KCNK9 uninduced inactive.
O=C(O)CSc1cccc2cccnc12 was read as KCNQ1 block inactive, hERG protect inactive, Kir21 inh inactive, KCNK3 inh inactive, KCNK9 inh inactive and KCNQ1 act inactive.
For CCCCCCCCCCCCCCC(O)C[N+](C)(CCO)CCO (centres undefined) the results were KCNK3 inh inactive.
For C#CCn1c(S(=O)(=O)Cc2ccc(C)cc2)nc(-c2ccccc2)c1-c1ccccc1 the results were KCNQ1 block inactive, hERG protect inactive, Kir21 inh inactive, KCNK3 inh inactive, KCNK9 inh -11.6, KCNQ1 act inactive, KCNK9 block conf 59.0%, Kir21 sel inactive and KCNK9 uninduced 35.5%.
COc1ccc(COC(=O)C2=C(C)NC(=O)NC2c2cc(Br)c(O)c(OC)c2)cc1 (centres undefined) was read as KCNQ1 block inactive, hERG protect inactive, Kir21 inh inactive, KCNK3 inh inactive, KCNK9 inh inactive and KCNQ1 act inactive.
Cc1ccn2c(/C=N/OCc3cccc(F)c3)c(-c3ccc(Cl)cc3)nc2c1 was read as KCNQ1 block inactive, hERG protect inactive, Kir21 inh inactive, KCNK3 inh inactive, KCNK9 inh -8.4, KCNQ1 act inactive, KCNK9 block conf inactive, Kir21 sel inactive and KCNK9 uninduced 33.0%.
`COc1ccc(Cl)cc1Nc1ncnc2sc(C)c(S(=O)(=O)N3CCC(C)CC3)c12` gave KCNQ1 block inactive, hERG protect inactive, Kir21 inh inactive, KCNK3 inh inactive, KCNK9 inh -9.74, KCNQ1 act inactive, KCNK9 block conf 47.5%, Kir21 sel inactive and KCNK9 uninduced 34.0%.
Screening O=C(c1cc(F)ccc1F)C1CCCN(C(=O)c2ccc3nccnc3c2)C1 (centres undefined) returned KCNQ1 block inactive, hERG protect inactive, Kir21 inh inactive, KCNK3 inh inactive, KCNK9 inh inactive and KCNQ1 act inactive.
Screening Cc1c(Cl)c([N+](=O)[O-])nn1CCCC(=O)NC1CCCCC1 returned KCNQ1 block inactive, hERG protect inactive, Kir21 inh inactive, KCNK3 inh inactive, KCNK9 inh inactive and KCNQ1 act inactive.
O=C(CSc1nc2ccccc2c(=O)n1-c1ccccc1Cl)NC1CCS(=O)(=O)C1 (centres undefined) was read as KCNK3 inh inactive.
Screening c1ccc2c(Nc3ccc4c(c3)OCCO4)c3c(nc2c1)CCC3 returned KCNQ1 block inactive, hERG protect inactive, Kir21 inh inactive, KCNK3 inh inactive, KCNK9 inh inactive and KCNQ1 act inactive.
For CN(C)CCn1c(=O)n(C2CCCCC2)c(=O)c2c3c(sc21)CCCCC3 the results were KCNQ1 block inactive, hERG protect inactive, Kir21 inh inactive, KCNK3 inh inactive, KCNK9 inh inactive, KCNQ1 act inactive, KCNK9 block conf inactive, Kir21 sel inactive and KCNK9 uninduced inactive.
